High-throughput results: PubChem BioAssay, Broad Institute
Most compounds without a hit are left out; they make up all but 5.9% or so of the library.
T cruzi growth-1: inhibitors of T. cruzi proliferation. T. cruzi beta-gal in NIH3T3, GalScreen luminescence, 90 h. inhibition, % at 8.34 µM. hit rate 5.9% among 77,000;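 active = mean inhibition above about 93%, with at least 55% of replicates each passing it, limit read from the data, passing the limit was not always enough; inconclusive = only one of those two conditions holds; inactive = neither condition holds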
IDH1 R132H inh: blocks human IDH1 R132H reductase activity. O75874. diaphorase/resazurin fluorescence, 60 min. inhibition, % at 10 µM. hit rate 0.18% among 70,000. AID 624101; in the data active = inhibition above about 34%; inconclusive = no clear call, values can overlap the other calls; inactive = below about 11%;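 also: 0% = DMSO and 100% = no enzyme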
Target sequence (O75874 whole entry R132H): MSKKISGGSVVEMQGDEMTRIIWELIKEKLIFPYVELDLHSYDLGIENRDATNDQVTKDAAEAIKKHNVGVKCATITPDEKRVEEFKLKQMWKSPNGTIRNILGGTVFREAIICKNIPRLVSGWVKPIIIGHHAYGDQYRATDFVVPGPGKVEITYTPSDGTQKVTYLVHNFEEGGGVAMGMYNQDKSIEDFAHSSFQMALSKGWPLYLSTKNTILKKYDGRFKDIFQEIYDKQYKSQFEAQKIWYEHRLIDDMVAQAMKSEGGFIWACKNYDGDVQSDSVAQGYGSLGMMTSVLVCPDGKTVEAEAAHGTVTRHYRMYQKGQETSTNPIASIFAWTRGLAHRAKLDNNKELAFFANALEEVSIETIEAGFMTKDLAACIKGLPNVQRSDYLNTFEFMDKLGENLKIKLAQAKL
Pf Dd2 growth: inhibitors of Plasmodium falciparum Dd2 growth; P. falciparum Dd2 growth, SYBR Green, 72 h; stronger effect = lower value; activity change, % at 10 µM; hit rate 2.3% among 94,000; in the data active = activity change below about -80%; inconclusive = no clear call, values can overlap the other calls
KDM4C inh: blocks human GASC-1 (KDM4C) demethylase activity. Q9H3R0. GST-KDM4C 2-372, H3K9me3 peptide, LANCE TR-FRET. inhibition, % at 12.5 µM. hit rate 0.15% among 96,000;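 active = mean replicate inhibition above about 25%, with at least 55% of replicates also reaching it, limit read from the data, passing the limit was not always enough; inconclusive = only one of those two conditions met; inactive = neither condition met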
Target sequence (Q9H3R0 2-372 limits assumed): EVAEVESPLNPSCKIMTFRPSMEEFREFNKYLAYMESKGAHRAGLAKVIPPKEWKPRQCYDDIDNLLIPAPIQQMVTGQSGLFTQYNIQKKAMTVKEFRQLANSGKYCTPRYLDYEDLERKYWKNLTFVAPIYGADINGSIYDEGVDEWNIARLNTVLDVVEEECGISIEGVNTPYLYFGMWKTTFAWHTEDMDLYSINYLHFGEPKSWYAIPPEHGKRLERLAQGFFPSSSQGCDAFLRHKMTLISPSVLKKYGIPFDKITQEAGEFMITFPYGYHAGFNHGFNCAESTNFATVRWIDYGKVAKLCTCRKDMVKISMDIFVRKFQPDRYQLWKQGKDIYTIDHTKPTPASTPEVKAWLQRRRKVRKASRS
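reagent = H3K9me3 peptide substrate, Fe(II), 2-oxoglutarate | system = GST-tagged GASC-1 (JMJD2C) catalytic fragment, aa 2-372 | amount = enzyme final amount 10 nM | read-out = Fall in 671/618 emission ratio as inhibition | medium = HEPES buffer, pH 7.5, plus ascorbate | schedule = 30 min reaction, 60 min detection, RT | measured by = LANCE TR-FRET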
T cruzi growth-2: blocks T. cruzi growth in NIH3T3 host cells; shares compounds with T cruzi growth-1; T. cruzi beta-gal in NIH3T3, GalScreen luminescence, 90 h; inhibition, % at 8.35 µM; hit rate 72% among 5,600;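 active = mean replicate inhibition above about 95% and at least 55% of replicates individually reaching it, limit read from the data; inconclusive = only one of the two criteria is met; inactive = neither criterion is met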
T cruzi growth-3: Trypanosoma cruzi proliferation inhibition; shares compounds with T cruzi growth-1; T. cruzi beta-gal in NIH3T3, GalScreen luminescence, 90 h; inhibition, % at 2.09 µM; hit rate 21% among 5,600; AID 651740;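 active = mean inhibition above about 95%, with at least 55% of replicates also reaching it, limit read from the data; inconclusive = meets just one of the two conditions; inactive = meets neither condition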;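 also: plate controls were neutral control median for no effect and positive control median for full effect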
3T3 cytotox: kills mouse NIH/3T3 fibroblasts; shares compounds with T cruzi growth-1; NIH/3T3 viability, CellTiter-Glo ATP luminescence, 90 h; cytotoxicity (signal decrease), % at 8.35 µM; hit rate 14% among 5,600; AID 651742;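 active = mean signal decrease across replicates above about 35% based on untreated-well scatter, with enough replicates individually passing, limit read from the data; inconclusive = no rule stated though some were filed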;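 also: 0% = median of neutral control wells and 100% = median of positive control wells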
3T3 cytotox 2: NIH/3T3 (mouse) viability loss. shares compounds with T cruzi growth-1. NIH/3T3 viability, CellTiter-Glo ATP luminescence, 90 h. hit rate 56% among 5,600. inhibition, % at 24.9 µM;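 active = mean loss of cell viability signal at or above a set limit, and enough replicates individually reaching it; inconclusive = meets only the mean limit or only the replicate share; inactive = meets neither condition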;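 also: 0% = median of neutral control wells and 100% = median of positive control wells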
* marks the source's active call; other numbers are inactive results; ? = inconclusive; nt = no result given; + = active, no number; ! = not active in a repeat.

SMILES	T cruzi growth-1	IDH1 R132H inh	Pf Dd2 growth	KDM4C inh	T cruzi growth-2	T cruzi growth-3	3T3 cytotox	3T3 cytotox 2
C[C@H](CO)N1C[C@H](C)[C@H](CN(C)Cc2ccccc2)Oc2ncc(/C=C/c3ccccc3)cc2C1=O	119.8*!	0.1	-70.4	0.4	116.6*	90.7	37.2*	102.4*
CCOC(=O)c1ccc(NC(=O)C2C3CCC(C3=C(C)C)C2C(=O)O)cc1 (stereo not given)	nt	-0.7	nt	nt	nt	nt	nt	nt
C[C@H]1CN([C@@H](C)CO)C(=O)c2cc(N(C)C)ccc2O[C@H]1CN(C)CC1CCCCC1	3.5	-1.5	14.9	9.2	nt	nt	nt	nt
CN(C)CC(=O)N1CCCCN2[C@@H](CO)[C@H](c3ccc(/C=C/c4ccccc4)cc3)[C@@H]2C1	97.3*	nt	-63.5	-0.8	?	102.3*	117.3*	102.2*
Cc1c(Cl)cccc1NC(=O)CSc1nnc(-c2ccc(NC(=O)c3ccccc3Br)cc2)n1C	nt	-0.3	nt	nt	nt	nt	nt	nt
C[C@@H]1CN([C@H](C)CO)C(=O)c2cc(NC(=O)Cc3ccccc3)ccc2O[C@@H](C)CCCCO[C@H]1CN(C)S(=O)(=O)c1ccc(Cl)cc1	95.8*	nt	-81.9*	0.5	107.2*	77.3	17.2	13.6
Cc1ccccc1-c1ccc([C@H]2[C@H](CO)N3CCCCN(C(=O)Nc4ccc(F)cc4)C[C@@H]23)cc1	109.1*	nt	-40.9	-0.6	96.0*	88.2	41.7*	105.9*
C[C@@H]1CCCCO[C@H](CN(C)C(=O)C2CCCCC2)[C@H](C)CN([C@@H](C)CO)C(=O)c2cc(NC(=O)Nc3ccc(C(F)(F)F)cc3)ccc2O1	118.0*	nt	-59.1	0.2	98.0*	117.7*	-18.4	-1.9
CS(=O)(=O)N(CC(=O)Nc1ccccc1C(F)(F)F)C1CCCCC1	nt	-0.5	nt	nt	nt	nt	nt	nt
COc1ccccc1CNC(=O)C[C@@H]1C[C@H]2c3cc(NC(=O)Nc4ccc(C(F)(F)F)cc4)ccc3O[C@H]2[C@H](CO)O1	87.5	-0.1	-53.4	-1.2	nt	nt	nt	nt
O=C(C[C@@H]1CC[C@@H]2[C@H](COC[C@@H](O)CN2S(=O)(=O)c2ccccc2)O1)NCc1ccc(-c2ccccc2)cc1	105.3*	nt	-90.5*	-8.2	105.1*	42.7	-1.2	13.3
COc1ccc(NC(=O)Nc2ccc3c(c2)CC(=O)N([C@H](C)CO)C[C@@H](C)[C@H](CN(C)CC2CCCCC2)O3)cc1	101.1*	0.3	-6.7	-0.5	95.6*	70.1	27.5	105.5*
COc1ccccc1CNC(=O)C[C@H]1CC[C@H]2[C@@H](COC[C@@H](O)CN2Cc2cccc(-c3ccncc3)c2)O1	112.7*	nt	nt	1.2	82.2	81.5	6.4	30.9*
COc1ccccc1CNC(=O)C[C@@H]1CC[C@@H]2[C@H](COC[C@H](O)CN2Cc2ccccc2)O1	nt	nt	-19.2	-2.4	nt	nt	nt	nt
C[C@@H]1CN([C@H](C)CO)C(=O)c2ccccc2-c2ccccc2CO[C@H]1CN(C)S(=O)(=O)c1cccs1	?	nt	13.9	0.8	89.3	15.5	20.8	?
C[C@@H]1CCCCO[C@H](CN(C)S(=O)(=O)c2ccccc2)[C@@H](C)CN([C@H](C)CO)C(=O)c2cc(NC(=O)Nc3ccc(C(F)(F)F)cc3)ccc2O1	114.6*	-0.8	-75.1	0.2	?	-28.1	13.2	2.2
COCC(=O)N1[C@H](C#N)[C@H](c2ccc(C#Cc3ccccc3F)cc2)[C@H]1CO	106.5*	nt	-36.0	0.5	98.5*	20.3	-16.7	?
COc1cc(Cc2nccc3cc(OC)c(OC)cc23)c(NC(=O)c2cccc(Br)c2)cc1OC	nt	-0.6	nt	nt	nt	nt	nt	nt
COCC#Cc1ccc2c(c1)O[C@H](CN(C)Cc1ccncc1)[C@@H](C)CN([C@H](C)CO)S2(=O)=O	44.4	1.2	27.1	0.7	nt	nt	nt	nt
COc1ccc(-c2ccc3c(c2)O[C@H](CN(C)C(=O)c2ccccc2F)[C@@H](C)CN([C@H](C)CO)S3(=O)=O)cc1	107.8*	-2.3	-59.3	-2.3	101.8*	47.9	5.6	36.0*
COc1ccc(C(=O)CSc2nnc(-c3ccc([N+](=O)[O-])cc3)o2)cc1	nt	0.1	nt	nt	nt	nt	nt	nt
O=C(Nc1ccc(F)cc1)N1CCCCN2[C@@H](CO)[C@H](c3ccc(-c4cccc(F)c4)cc3)[C@@H]2C1	106.2*	nt	-30.0	0.6	95.3*	79.6	119.5*	103.3*
COCC(=O)N1[C@H](C#N)[C@H](c2ccc(C#Cc3ccccc3F)cc2)[C@@H]1CO	102.1*	nt	-20.0	-0.2	102.9*	90.3	-3.4	?
CCNC(=O)[C@@H]1[C@@H](CO)[C@@H]2Cn3c(cccc3=O)[C@@H]2N1CC1CCCCC1	+	nt	nt	2.7	-27.1	-24.4	-4.1	-8.0
C[C@@H]1CN([C@H](C)CO)C(=O)c2cccc(NC(=O)CCCCCC(=O)Nc3ccccc3N)c2O[C@H]1CN(C)Cc1ccc(-c2ccccc2)cc1	?	nt	-91.5*	6.1	84.2	-13.7	-3.0	-6.9
SMILES	T cruzi growth-1	IDH1 R132H inh	Pf Dd2 growth	KDM4C inh	T cruzi growth-2	T cruzi growth-3	3T3 cytotox	3T3 cytotox 2
C[C@@H]1CN([C@H](C)CO)S(=O)(=O)c2ccc(C#CC(C)(C)O)cc2O[C@@H]1CN(C)C(=O)C1CC1	-21.4	0.3	20.9	-2.1	nt	nt	nt	nt
Cc1ccc(S(=O)(=O)N(C)C[C@H]2OCCCC[C@@H](C)Oc3ccc(NC(=O)c4ccccc4)cc3C(=O)N([C@H](C)CO)C[C@@H]2C)cc1	44.1	nt	-62.6	-1.0	nt	nt	nt	nt
COc1ccc(S(=O)(=O)Nc2ccc3c(c2)C(=O)N([C@H](C)CO)C[C@H](C)[C@@H](CN(C)C(=O)Nc2cccc4ccccc24)OCCCC[C@@H](C)O3)cc1	39.9	nt	-57.5	0.9	nt	nt	nt	nt
C[C@@H]1CN([C@@H](C)CO)C(=O)c2c(c3ccccc3n2C)-c2ccccc2CO[C@H]1CN(C)C	?	-1.5	-17.1	-1.3	?	43.9	16.4	30.9
COCC(=O)N1CC[C@@H]2[C@H]1c1cc(-c3cccc(OC)c3)ccc1N(C)[C@H]2CO	95.9*	nt	-5.6	2.9	103.4*	106.0*	-23.7	-38.4
COCCNC(=O)c1ccccc1NC(=O)Nc1ccc(Cl)cc1	nt	0.0	nt	nt	nt	nt	nt	nt
CN(c1ccccc1C(=O)Nc1ccccc1C(=O)N1CCOCC1)S(C)(=O)=O	nt	-0.3	nt	nt	nt	nt	nt	nt
O=C([C@H]1[C@H](CO)[C@H]2Cn3c(cccc3=O)[C@@H]1N2Cc1cccc(Cl)c1)N1CCOCC1	99.6*	nt	nt	-1.2	-37.8	26.8	-10.3	-1.5
O=C([C@@H]1[C@@H](CO)[C@@H]2Cn3c(ccc(-c4ccccc4)c3=O)[C@H]1N2Cc1cccnc1)N1CCOCC1	97.2*	nt	nt	0.0	-16.0	-5.6	12.1	-6.7
